# ChEMBL document CHEMBL5705890, “Antitumor activity of an allosteric inhibitor of centromere-associated protein-E” (Proc Natl Acad Sci U S A, 2010)
# Columns and labels:
# Type in all cases: functional
# 647-V = test: Anticancer activity against human 647-V cells assessed as cell growth inhibition measured after 72 hrs by DAPI staining based analysis
# Summary of the method: (§1)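 Cells were seeded and, after 24 h, DNA content was read as T0. Cells were then exposed to varying drug concentrations for a further 72 h (T72). Fixed cells were DAPI-stained and DNA content measured by automated imaging. T72 values were normalized to T0. GI50 is the concentration giving 50% growth inhibition between T0 and Ymax, obtained by curve fitting.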
# ACHN = test: Anticancer activity against human ACHN cells assessed as cell growth inhibition measured after 72 hrs by DAPI staining based analysis; summary of the method: as §1
# CGTH-W-1 = test: Anticancer activity against human CGTH-W-1 cells assessed as cell growth inhibition measured after 72 hrs by DAPI staining based analysis
# Summary of the method: (§2)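 Cells were seeded, and DNA content at 24 h after seeding (T0) was read by imaging of fixed, DAPI-stained cells. Cells were then exposed to a range of drug concentrations for a further 72 h (T72) and DNA content was read again. T72 values were normalized to T0, and GI50 was taken from curve fits as the concentration giving 50% growth inhibition relative to T0 and Ymax.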
# [1] = Anticancer activity against human CML-T1 cells assessed as cell growth inhibition measured after 72 hrs by DAPI staining based analysis; summary of the method: as §2
# GCT = test: Anticancer activity against human GCT cells assessed as cell growth inhibition measured after 72 hrs by DAPI staining based analysis
# Summary of the method: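 Cells seeded, DAPI-stained DNA content of fixed cells read by imaging 24 h after seeding (T0), and again after a further 72 h exposure to a range of drug concentrations (T72). T72 values were normalized to T0. Curve fits gave the concentration producing 50% growth inhibition relative to T0 and Ymax (GI50).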
# HeLa = test: Anticancer activity against human HeLa cells assessed as cell growth inhibition measured after 72 hrs by DAPI staining based analysis
# LOX IMVI = test: Anticancer activity against human LOX IMVI cells assessed as cell growth inhibition measured after 72 hrs by DAPI staining based analysis
# Malme-3M = test: Anticancer activity against human Malme-3M cells assessed as cell growth inhibition measured after 72 hrs by DAPI staining based analysis
# MC-CAR = test: Anticancer activity against human MC-CAR cells assessed as cell growth inhibition measured after 72 hrs by DAPI staining based analysis
# NCI-N87 [2] = test: Anticancer activity against human NCI-N87 cells assessed as cell growth inhibition measured after 72 hrs by DAPI staining based analysis
# OV-90 = test: Anticancer activity against human OV-90 cells assessed as cell growth inhibition measured after 72 hrs by DAPI staining based analysis
# RD = test: Anticancer activity against human RD cells assessed as cell growth inhibition measured after 72 hrs by DAPI staining based analysis
# RL95-2 = test: Anticancer activity against human RL95-2 cells assessed as cell growth inhibition measured after 72 hrs by DAPI staining based analysis
# SK-UT-1 [3] = test: Anticancer activity against human SK-UT-1 cells assessed as cell growth inhibition measured after 72 hrs by DAPI staining based analysis
# SNU-398 = test: Anticancer activity against human SNU-398 cells assessed as cell growth inhibition measured after 72 hrs by DAPI staining based analysis
# SW1417 [4] = test: Anticancer activity against human SW1417 cells assessed as cell growth inhibition measured after 72 hrs by DAPI staining based analysis
# SW480 = test: Anticancer activity against human SW480 cells assessed as cell growth inhibition measured after 72 hrs by DAPI staining based analysis
# ARH-77 = test: Anticancer activity against human ARH-77 cells assessed as cell doubling measured for 72 hrs by DAPI staining based analysis
# DU-145 = test: Anticancer activity against human DU-145 cells assessed as cell doubling measured for 72 hrs by DAPI staining based analysis
# HT-1376 = test: Anticancer activity against human HT-1376 cells assessed as cell doubling measured for 72 hrs by DAPI staining based analysis
# IGROV-1 = test: Anticancer activity against human IGROV-1 cells assessed as cell doubling measured for 72 hrs by DAPI staining based analysis
# J82 = test: Anticancer activity against human J82 cells assessed as cell doubling measured for 72 hrs by DAPI staining based analysis
# MDA-MB-453 = test: Anticancer activity against human MDA-MB-453 cells assessed as cell doubling measured for 72 hrs by DAPI staining based analysis
# NCI-H358 = test: Anticancer activity against human NCI-H358 cells assessed as cell doubling measured for 72 hrs by DAPI staining based analysis
# NCI-N87 [5] = test: Anticancer activity against human NCI-N87 cells assessed as cell doubling measured for 72 hrs by DAPI staining based analysis
# SHP77 = test: Anticancer activity against human SHP77 cells assessed as cell doubling measured for 72 hrs by DAPI staining based analysis
# SJRH30 = test: Anticancer activity against human SJRH30 cells assessed as cell doubling measured for 72 hrs by DAPI staining based analysis
# SK-MEL3 = test: Anticancer activity against human SK-MEL3 cells assessed as cell doubling measured for 72 hrs by DAPI staining based analysis
# SK-N-FI = test: Anticancer activity against human SK-N-FI cells assessed as cell doubling measured for 72 hrs by DAPI staining based analysis
# SK-UT-1 [6] = test: Anticancer activity against human SK-UT-1 cells assessed as cell doubling measured for 72 hrs by DAPI staining based analysis
# SW1417 [7] = test: Anticancer activity against human SW1417 cells assessed as cell doubling measured for 72 hrs by DAPI staining based analysis
# THP-1 = test: Anticancer activity against human THP-1 cells assessed as cell doubling measured for 72 hrs by DAPI staining based analysis
# HT-29 = test: Antitumor activity against human HT-29 cells in xenograft model assessed as difference between median time to endpoint time of treated versus control group at 125 mg/kg
# NCI-H1299 [8] = test: Antitumor activity against human NCI-H1299 cells in xenograft model assessed as difference between median time to endpoint time of treated versus control group at 125 mg/kg
# COLO 205 = test: Antitumor activity against human COLO 205 cells in xenograft model assessed as tumor growth delay at 62.5 mg/kg relative to control
# NCI-H1299 [9] = test: Antitumor activity against human NCI-H1299 cells in xenograft model assessed as tumor growth delay at 62.5 mg/kg relative to control
# [10] = Antitumor activity against human MV-522 cells in xenograft model assessed as tumor growth delay at 62.5 mg/kg relative to control
# MX1 = test: Antitumor activity against human MX1 cells in xenograft model assessed as tumor growth delay at 62.5 mg/kg relative to control
# MCF7 = test: Antitumor activity against human MCF7 cells in xenograft model assessed as tumor growth delay at 125 mg/kg relative to control
# MDA-MB-231 = test: Antitumor activity against human MDA-MB-231 cells in xenograft model assessed as tumor growth delay at 125 mg/kg relative to control
smiles,measurement,setting,value
CC(C)Oc1ccc(C(=O)N[C@H](CNC(=O)CN(C)C)Cc2ccc(-c3cn4cccc([C@H](C)O)c4n3)cc2)cc1Cl [GSK-923295A],GI50,647-V,72 nM
same,GI50,ACHN,61 nM
same,GI50,CGTH-W-1,30 nM
same,GI50,[1],13 nM
same,GI50,GCT,23 nM
same,GI50,HeLa,20 nM
same,GI50,LOX IMVI,25 nM
same,GI50,Malme-3M,51 nM
same,GI50,MC-CAR,86 nM
same,GI50,NCI-N87 [2],29 nM
same,GI50,OV-90,61 nM
same,GI50,RD,28 nM
same,GI50,RL95-2,49 nM
same,GI50,SK-UT-1 [3],23 nM
same,GI50,SNU-398,27 nM
same,GI50,SW1417 [4],29 nM
same,GI50,SW480,33 nM
same,Activity,ARH-77,1.62
same,Activity,DU-145,2.25
same,Activity,HT-1376,1.74
same,Activity,IGROV-1,2.69
same,Activity,J82,2.04
same,Activity,MDA-MB-453,2.26
same,Activity,NCI-H358,2.07
same,Activity,NCI-N87 [5],2.53
same,Activity,SHP77,2.04
same,Activity,SJRH30,2.12
same,Activity,SK-MEL3,1.11
same,Activity,SK-N-FI,1.24
same,Activity,SK-UT-1 [6],2.88
same,Activity,SW1417 [7],1.94
same,Activity,THP-1,1.38
same,Time,HT-29,18 days
same,Time,NCI-H1299 [8],16.8 days
same,Activity,COLO 205,122%
same,Activity,NCI-H1299 [9],15%
same,Activity,[10],50%
same,Activity,MX1,5%
same,Activity,MCF7,58%
same,Activity,MDA-MB-231,99%
